Entries after “also recorded” stand apart in the source; their conditions may differ.
Columns and labels:
[1] = system: HCMV Towne; test: HCMV entry, indirect immunofluorescence assay for pp65; format: cell-based, human cytomegalovirus; settings: 24 h pretreatment; MLS8969 3 μM, heparin 30 μM, GCV 5 μM; IFA 2 hpi
[2] = system: HCMV Towne; test: drug combination with letermovir, plaque reduction assay, Bliss model; format: cell-based, human cytomegalovirus; settings: Human betaherpesvirus 5, read-out: EC50 (Compound 1, letermovir alone)
[3] = system: HCMV Towne; test: viral DNA replication and DNA load in supernatants, US17 real-time PCR; format: cell-based, human cytomegalovirus; settings: HCMV Towne MOI 0.1; NFU1827 5 μM, MLS8554 2 μM, MLS8091 1.5 μM, NCGC2955 3 μM; GCV 5 μM
[4] = system: HCMV Towne; test: Western blot of viral protein expression in HCMV-infected HFFs; format: cell-based, human cytomegalovirus
[5] = system: EBV; test: inhibition of lytic EBV replication in AKATA cells, real-time PCR; format: cell-based, Epstein Barr virus
[6] = system: MCMV Smith strain; test: plaque reduction assay, MCMV in MEFs; format: cell-based, mouse CMV
[7] = system: HCMV Towne; test: add-on and removal assays, luciferase activity at 72 hpi; format: cell-based, human cytomegalovirus; settings: for timing of activity in the add-on assay / timing of activity in the removal assay: compared with GCV; for HCMV suppression when compound removed at 6 h (removal assay) / activity when added at or after 24 hpi (add-on assay): HCMV Towne MOI 1, luciferase 72 hpi; for time of anti-HCMV activity: add-on and removal assays
[8] = system: HSV1; test: plaque reduction assay, HSV1 clinical isolate in Vero cells; format: cell-based, herpes simplex 1
[9] = system: HSV2; test: plaque reduction assay, HSV2 clinical isolate in Vero cells; format: cell-based, herpes simplex 2
[10] = system: HCMV Towne (pp28-luciferase); test: pp28-luciferase recombinant HCMV Towne, luciferase activity at 72 hpi in HFFs; format: cell-based, human cytomegalovirus
[11] = system: MEFs; test: toxicity to MEFs; format: cell-based, mouse
Summary of the method: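 Uninfected mouse embryonic fibroblasts were exposed to test compound for 72 h or 8–10 days, the same time points as the antiviral assays. MTT (5 mg/mL stock in PBS) was then added, the plates were shaken at 150 rpm for 5 min and incubated at 37 °C for 2–3 h. Formazan formed by living cells was read as absorbance at 560 nm.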

| Compound | inhibition of HCMV entry (pp65 nuclear staining) [1] | viral DNA replication in cells [3] | viral DNA yield in supernatants [3] | viral protein expression (Western blot) ([4]; MOI 1, 72 hpi) | activity against MCMV (in words) [6] | activity against HSV1 (in words) [8] | activity against HSV2 (in words) [9] | also measured |
| --- | --- | --- | --- | --- | --- | --- | --- | --- |
| Nc1nc2c(ncn2COC(CO)CO)c(=O)[nH]1 [GCV, Ganciclovir] | did not affect pp65 nuclear staining | – | – | – | – | – | – | – |
| COc1cccc(N2CCN(C3=Nc4c(F)cccc4[C@H](CC(=O)O)N3c3cc(C(F)(F)F)ccc3OC)CC2)c1 [Letermovir] | – | – | – | – | – | – | – | EC50 [2]: 1.1 ± 0.1 nM |
| Nc1c(S(=O)(=O)c2cccs2)c2nc3ccccc3nc2n1Cc1ccccc1 [MLS8091] | – | higher than that achieved with GCV | not significantly different from GCV | Inhibition of all viral proteins | did not inhibit | did not inhibit | did not inhibit | activity against EBV (in words) [5]: did not inhibit; also recorded: not active; timing of activity in the add-on assay [7]: overlapped with that of GCV; timing of activity in the removal assay [7]: showed earlier effects |
| CCc1ccc(NC(=O)[C@H](Cc2c[nH]c3ccccc23)NC(=O)[C@@H]2Cc3ccccc3CN2)cc1 [MLS8554] | – | significantly reduced | significantly reduced | reduced IE2, UL44, UL84 and pp65 protein levels | – | active | active | HCMV suppression when compound removed at 6 h (removal assay) [7]: near complete; activity when added at or after 24 hpi (add-on assay) [7]: activity was significantly reduced; time of anti-HCMV activity [7]: 0–24 hpi |
| COc1ccc(Cl)cc1C(=O)Nc1ccc(NC(=O)c2ccco2)cc1 [MLS8969] | inhibited HCMV entry only at MOI of 0.1 | – | – | no inhibition of viral protein expression | did not inhibit | did not inhibit | did not inhibit | viral protein expression (Western blot) ([4]; pretreatment followed by infection at low MOI (0.01), 72 hpi): decreased IE1/2, pp65, UL84 and UL44 protein levels; activity against EBV (in words) [5]: did not inhibit; reduction of luciferase activity ([10]; compound added after infection, MOI of 1 PFU/cell, 72 hpi): minimal reduction in luciferase activity; inhibition of luciferase activity ([10]; compound added before infection, range of MOIs): MOI-dependent inhibition of luciferase activity |
| CC(C)NC(=O)C1CCN(C(=O)c2cc3sccc3n2Cc2ccc(Cl)cc2)CC1 [NCGC2955, 1-(4-(4-chIorobenzyl)-4H-thieno[3,2-b]pyrrole-5-carbonyl)-N-isopropyIpiperidine-4-carboxamide] | – | modest | modest | strong reduction in viral protein expression including IE1 and IE2 | – | – | – | dose response in pp28-luciferase assay [10]: did not show a full dose response; timing of activity in the add-on assay [7]: overlapped with that of GCV; timing of activity in the removal assay [7]: longer activity than GCV; concentration at which toxicity to MEFs was observed [11]: ≥ 10 µM |
| CCN1CCN(CCCNC(=O)c2ccc3c(c2)sc2nc(-c4ccc(OC)cc4)cn23)CC1 [NFU1827, N-[3-(4-ethylpiperazin-1-yl)propyl]-4-(4-methoxyphenyl)-7-thia-2,5-diazatricyclo [6.4.0.02,6] dodeca-1(8),3,5,9,11-pentaene-10-carboxamide] | – | significantly reduced | significantly reduced | reduced the level of both IE1 and IE2 | no activity | no activity | no activity | HCMV suppression when compound removed at 6 h (removal assay) [7]: significant HCMV suppression; activity when added at or after 24 hpi (add-on assay) [7]: lost its ability to inhibit HCMV; time of anti-HCMV activity [7]: 0–24 hpi |
| Heparin | inhibited HCMV entry | – | – | – | – | – | – | – |

Reference: PMC7386824 (Journal of medicinal chemistry, 2020)
